In data set [1] the target is Serine/threonine-protein kinase BRSK2 (Homo sapiens) (UniProt Q8IWQ3). Briefly: Binding affinity to wild-type human full length BRSK2 (M1 to L674 residues) expressed in bacterial expression system assessed as residual binding level at 1 uM by Kinomescan method relative to control. A digest of the protocol:
(§1)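 Single-concentration (1 μM) competition-binding screen run by KINOMEscan against a panel of 468 purified kinases and mutants. The read-out is the relative binding activity of the test compound to each kinase.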

Data set [2] has as its target Mitotic checkpoint serine/threonine-protein kinase BUB1 (Homo sapiens) (UniProt O43683). Nature of the data set: Binding affinity to wild-type human partial length BUB1 (Q724 to K1085 residues) expressed in mammalian expression system assessed as residual binding level at 1 uM by Kinomescan method relative to control.
Data set [3] deals with Cyclin-dependent kinase 3 (Homo sapiens) (UniProt Q00526). Nature of the data set: Binding affinity to wild-type human full length CDK3 (M1 to H305 residues) expressed in bacterial expression system assessed as residual binding level at 1 uM by Kinomescan method relative to control. In short, it runs like this:
as §1

Data set [4] addresses Casein kinase I isoform alpha (Homo sapiens) (UniProt P48729). Briefly: Binding affinity to wild-type human partial length CSNK1A1 (M1 to L450 residues) expressed in mammalian expression system assessed as residual binding level at 1 uM by Kinomescan method relative to control. In short, it runs like this: (§2)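 Kinome-wide competition binding screen against a panel of 468 purified kinases/mutants, with the test compound at a single concentration of 1 μM. Read-out is the relative binding activity of each kinase in the presence of compound.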

Data set [5] concerns the target Glycogen synthase kinase-3 beta (Homo sapiens) (UniProt P49841). Nature of the data set: Binding affinity to wild-type human full length GSK3B (M1 to T433 residues) expressed in mammalian expression system assessed as residual binding level at 1 uM by Kinomescan method relative to control. In short, it runs like this: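 KINOMEscan competition binding against 468 purified kinases/mutants, test compound at 1 µM; residual binding relative to control.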

Data set [6] addresses Inhibitor of nuclear factor kappa-B kinase subunit alpha (Homo sapiens) (UniProt O15111). Briefly: Binding affinity to wild-type human full length IKK-alpha (M1 to E745 residues) expressed in mammalian expression system assessed as residual binding level at 1 uM by Kinomescan method relative to control. In short, it runs like this:
as §1

Data set [7] concerns the target Interleukin-1 receptor-associated kinase 4 (Homo sapiens) (UniProt Q9NWZ3). Nature of the data set: Binding affinity to wild-type human partial length IRAK4 (M1 to S460 residues) expressed in mammalian expression system assessed as residual binding level at 1 uM by Kinomescan method relative to control.
The subject of data set [8] is Mast/stem cell growth factor receptor Kit (Homo sapiens), P10721 [V559D]. Nature of the data set: Binding affinity to human partial length KIT V559D mutant (Y545 to D952 residues) expressed in bacterial expression system assessed as residual binding level at 1 uM by Kinomescan method relative to control. In short, it runs like this: (§3)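 Kinome-wide single-concentration binding screen (KINOMEscan) at 1 μM against a panel of 468 purified kinases and mutants. Read-out is relative binding of each kinase compared with control. Selectivity across the panel was summarised as an S(10) score.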

Data set [9] deals with Leukocyte tyrosine kinase receptor (Homo sapiens) (UniProt P29376). Nature of the data set: Binding affinity to wild-type human partial length LTK (P422 to S744 residues) expressed in bacterial expression system assessed as residual binding level at 1 uM by Kinomescan method relative to control. A digest of the protocol:
as §2

Data set [10] deals with Myosin-IIIb (Homo sapiens) (UniProt Q8WXR4). Briefly: Binding affinity to wild-type human partial length MYO3B (M1 to D357 residues) expressed in bacterial expression system assessed as residual binding level at 1 uM by Kinomescan method relative to control.
In data set [11] the target is Cyclin-dependent kinase 17 (Homo sapiens) (UniProt Q00537). Briefly: Binding affinity to wild-type human full length PCTK2 (M1 to F523 residues) expressed in bacterial expression system assessed as residual binding level at 1 uM by Kinomescan method relative to control. A digest of the protocol:
(§4)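 Single-concentration KINOMEscan (DiscoverX) binding screen at 1 μM against a panel of 468 purified kinases and mutants. The read-out is binding relative to control.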

In data set [12] the target is Cyclin-dependent kinase 18 (Homo sapiens) (UniProt Q07002). Briefly: Binding affinity to wild-type human full length PCTK3 (M3 to F474 residues) expressed in bacterial expression system assessed as residual binding level at 1 uM by Kinomescan method relative to control. A digest of the protocol: as §4
Data set [13] deals with Phosphatidylinositol 4,5-bisphosphate 3-kinase catalytic subunit alpha isoform (Homo sapiens), P42336 [Q546K]. Nature of the data set: Binding affinity to human partial length PIK3CA Q546K mutant (R108 to N1068 residues) expressed in mammalian expression system assessed as residual binding level at 1 uM by Kinomescan method relative to control. In short, it runs like this: as §3

The target of data set [14] is Serine/threonine-protein kinase pim-2 (Homo sapiens) (UniProt Q9P1W9). Briefly: Binding affinity to wild-type human partial length PIM2 (M1 to E291 residues) expressed in bacterial expression system assessed as residual binding level at 1 uM by Kinomescan method relative to control.
The target in data set [15] is Serine/threonine-protein kinase D2 (Homo sapiens) (UniProt Q9BZL6). Nature of the data set: Binding affinity to wild-type human partial length PRKD2 (A519 to E838 residues) expressed in bacterial expression system assessed as residual binding level at 1 uM by Kinomescan method relative to control.
Data set [16] addresses Serine/threonine-protein kinase SIK3 (Homo sapiens) (UniProt Q9Y2K2). Nature of the data set: Binding affinity to wild-type human partial length QSK (A90 to L395 residues) expressed in mammalian expression system assessed as residual binding level at 1 uM by Kinomescan method relative to control.
The target in data set [17] is Receptor-interacting serine/threonine-protein kinase 1 (Homo sapiens) (UniProt Q13546). Briefly: Binding affinity to wild-type human partial length RIPK1 (M1 to K305 residues) expressed in bacterial expression system assessed as residual binding level at 1 uM by Kinomescan method relative to control. In short, it runs like this:
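KINOMEscan competition binding against a panel of 468 purified kinases/mutants, compound tested at 1 μM; readout is relative binding activity versus control.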

Data set [18] concerns the target NUAK family SNF1-like kinase 2 (Homo sapiens) (UniProt Q9H093). Nature of the data set: Binding affinity to wild-type human partial length SNARK (P22 to A333 residues) expressed in mammalian expression system assessed as residual binding level at 1 uM by Kinomescan method relative to control.
Data set [19] relates to Mus musculus. Nature of the data set: Toxicity in nu/nu mouse xenografted with human EOL-1 cells assessed as change in body weight at 25 to 100 mg/kg/day, ip. To be noted: in vivo. Type of data set: organism-based. In short, it runs like this: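 Female nu/nu mice, 6 weeks old, implanted subcutaneously in the right flank with 5 million EOL-1 cells in PBS/Matrigel 1:1. At tumour size 200–400 mm³, mice randomised into groups of 6 and given daily IP doses of 25, 50 or 100 mg/kg in 0.5% methylcellulose/0.4% Tween80, or vehicle, for 14 days. Body weight measured daily and normalised to initial weight; mean ± SEM.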
(In xenograft studies the graft and the host belong to different species.)

The target in data set [20] is Platelet-derived growth factor receptor alpha (Homo sapiens, UniProt P16234). Nature of the data set: Inhibition of PDGFRalpha in human EOL-1 cells assessed as decrease in STAT5 phosphorylation at Y694 residue after 2 hrs in presence of PDGF-AA by Western blot analysis. Type of data set: cell-based. (Immunoblotting shows a protein as a band on a membrane.)

Drawing on ChEMBL document CHEMBL4229344 (Eur J Med Chem, 2018), this text covers Activity and inhibition for one compound.

Sequence of Serine/threonine-protein kinase SIK3 (Homo sapiens) (Q9Y2K2 whole entry, looked up, the tested form may be a part): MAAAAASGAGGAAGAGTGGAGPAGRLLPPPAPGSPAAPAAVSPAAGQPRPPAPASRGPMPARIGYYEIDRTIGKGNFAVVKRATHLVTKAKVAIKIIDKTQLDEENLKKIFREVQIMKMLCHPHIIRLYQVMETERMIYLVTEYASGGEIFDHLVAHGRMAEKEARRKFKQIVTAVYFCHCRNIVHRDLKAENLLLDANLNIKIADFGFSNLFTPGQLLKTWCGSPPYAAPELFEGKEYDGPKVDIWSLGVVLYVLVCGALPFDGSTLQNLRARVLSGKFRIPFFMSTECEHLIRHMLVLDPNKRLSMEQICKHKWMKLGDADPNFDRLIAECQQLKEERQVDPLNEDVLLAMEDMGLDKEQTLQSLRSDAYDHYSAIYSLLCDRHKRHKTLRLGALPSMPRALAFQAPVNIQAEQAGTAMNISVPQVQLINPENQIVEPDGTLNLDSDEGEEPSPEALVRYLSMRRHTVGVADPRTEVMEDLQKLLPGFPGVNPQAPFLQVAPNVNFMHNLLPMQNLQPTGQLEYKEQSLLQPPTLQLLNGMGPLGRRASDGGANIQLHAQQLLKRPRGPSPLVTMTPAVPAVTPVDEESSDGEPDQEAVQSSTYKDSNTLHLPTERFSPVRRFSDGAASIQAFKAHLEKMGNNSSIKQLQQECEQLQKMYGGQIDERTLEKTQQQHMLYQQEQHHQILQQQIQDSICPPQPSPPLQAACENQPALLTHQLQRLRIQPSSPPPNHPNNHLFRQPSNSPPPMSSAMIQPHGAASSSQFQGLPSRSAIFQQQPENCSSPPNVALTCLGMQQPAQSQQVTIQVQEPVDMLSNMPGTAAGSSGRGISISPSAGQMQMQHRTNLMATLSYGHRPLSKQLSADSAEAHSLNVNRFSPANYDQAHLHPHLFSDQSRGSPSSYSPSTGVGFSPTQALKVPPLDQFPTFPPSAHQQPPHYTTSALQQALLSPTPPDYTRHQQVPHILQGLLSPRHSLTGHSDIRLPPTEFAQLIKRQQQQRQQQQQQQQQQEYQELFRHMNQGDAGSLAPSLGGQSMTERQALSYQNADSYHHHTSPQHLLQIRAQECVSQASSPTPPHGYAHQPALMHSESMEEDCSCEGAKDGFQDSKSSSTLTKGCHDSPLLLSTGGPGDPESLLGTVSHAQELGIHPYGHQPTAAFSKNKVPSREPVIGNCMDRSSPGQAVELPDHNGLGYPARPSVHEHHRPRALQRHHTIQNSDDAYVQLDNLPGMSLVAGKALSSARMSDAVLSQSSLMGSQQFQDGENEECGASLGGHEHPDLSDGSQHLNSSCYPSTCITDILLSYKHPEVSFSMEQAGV
Sequence of Glycogen synthase kinase-3 beta (Homo sapiens) (P49841 whole entry, looked up, the tested form may be a part): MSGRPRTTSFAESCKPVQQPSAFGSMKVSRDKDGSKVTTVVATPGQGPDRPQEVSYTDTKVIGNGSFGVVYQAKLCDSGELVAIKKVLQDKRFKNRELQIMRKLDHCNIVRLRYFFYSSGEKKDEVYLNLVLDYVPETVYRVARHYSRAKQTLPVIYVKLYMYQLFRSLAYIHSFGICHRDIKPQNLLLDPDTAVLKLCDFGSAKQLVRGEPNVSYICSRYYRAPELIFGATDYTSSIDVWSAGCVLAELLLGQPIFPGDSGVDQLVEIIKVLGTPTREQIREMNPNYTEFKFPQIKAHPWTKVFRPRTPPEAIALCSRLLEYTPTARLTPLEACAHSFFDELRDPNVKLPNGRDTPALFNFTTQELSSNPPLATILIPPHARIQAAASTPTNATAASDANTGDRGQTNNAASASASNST
Sequence of Casein kinase I isoform alpha (Homo sapiens) (P48729 2-337 limits assumed): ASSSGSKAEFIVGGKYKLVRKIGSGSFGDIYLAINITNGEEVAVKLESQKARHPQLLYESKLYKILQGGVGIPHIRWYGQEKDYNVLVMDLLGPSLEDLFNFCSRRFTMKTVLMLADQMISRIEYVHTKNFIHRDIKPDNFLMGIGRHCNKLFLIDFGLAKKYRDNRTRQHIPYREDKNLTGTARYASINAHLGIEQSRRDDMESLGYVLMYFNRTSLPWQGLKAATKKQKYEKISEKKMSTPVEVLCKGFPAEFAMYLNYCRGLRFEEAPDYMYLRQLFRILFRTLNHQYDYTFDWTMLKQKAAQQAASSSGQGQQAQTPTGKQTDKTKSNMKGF
Sequence of Platelet-derived growth factor receptor alpha (P16234 whole entry): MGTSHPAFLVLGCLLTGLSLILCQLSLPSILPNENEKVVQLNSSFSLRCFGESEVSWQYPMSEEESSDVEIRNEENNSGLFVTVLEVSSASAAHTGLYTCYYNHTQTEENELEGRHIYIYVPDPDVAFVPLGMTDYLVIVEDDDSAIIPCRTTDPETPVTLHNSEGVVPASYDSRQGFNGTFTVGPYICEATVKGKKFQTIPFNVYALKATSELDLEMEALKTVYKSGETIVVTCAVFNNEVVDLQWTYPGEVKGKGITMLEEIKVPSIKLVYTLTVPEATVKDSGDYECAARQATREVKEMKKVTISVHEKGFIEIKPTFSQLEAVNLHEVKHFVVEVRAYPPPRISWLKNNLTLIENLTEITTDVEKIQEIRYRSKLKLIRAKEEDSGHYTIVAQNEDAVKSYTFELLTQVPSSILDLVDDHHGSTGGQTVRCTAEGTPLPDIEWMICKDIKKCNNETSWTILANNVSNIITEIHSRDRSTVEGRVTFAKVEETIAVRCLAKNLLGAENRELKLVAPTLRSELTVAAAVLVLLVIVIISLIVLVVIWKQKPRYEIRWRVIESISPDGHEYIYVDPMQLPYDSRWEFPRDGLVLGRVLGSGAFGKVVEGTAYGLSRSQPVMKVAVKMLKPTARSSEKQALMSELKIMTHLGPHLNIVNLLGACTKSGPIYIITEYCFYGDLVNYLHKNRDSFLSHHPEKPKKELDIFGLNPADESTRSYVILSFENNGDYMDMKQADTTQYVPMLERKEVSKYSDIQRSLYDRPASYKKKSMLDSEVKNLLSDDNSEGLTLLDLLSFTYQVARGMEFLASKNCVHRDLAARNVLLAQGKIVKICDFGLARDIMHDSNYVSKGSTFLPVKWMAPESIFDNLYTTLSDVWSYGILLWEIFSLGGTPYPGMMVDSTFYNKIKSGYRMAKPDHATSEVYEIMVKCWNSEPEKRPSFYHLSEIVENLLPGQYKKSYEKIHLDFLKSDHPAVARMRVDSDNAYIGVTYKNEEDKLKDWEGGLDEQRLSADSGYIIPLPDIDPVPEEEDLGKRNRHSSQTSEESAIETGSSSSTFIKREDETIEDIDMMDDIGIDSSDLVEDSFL
Sequence of Serine/threonine-protein kinase BRSK2 (Homo sapiens) (Q8IWQ3 whole entry, the tested form may be a part): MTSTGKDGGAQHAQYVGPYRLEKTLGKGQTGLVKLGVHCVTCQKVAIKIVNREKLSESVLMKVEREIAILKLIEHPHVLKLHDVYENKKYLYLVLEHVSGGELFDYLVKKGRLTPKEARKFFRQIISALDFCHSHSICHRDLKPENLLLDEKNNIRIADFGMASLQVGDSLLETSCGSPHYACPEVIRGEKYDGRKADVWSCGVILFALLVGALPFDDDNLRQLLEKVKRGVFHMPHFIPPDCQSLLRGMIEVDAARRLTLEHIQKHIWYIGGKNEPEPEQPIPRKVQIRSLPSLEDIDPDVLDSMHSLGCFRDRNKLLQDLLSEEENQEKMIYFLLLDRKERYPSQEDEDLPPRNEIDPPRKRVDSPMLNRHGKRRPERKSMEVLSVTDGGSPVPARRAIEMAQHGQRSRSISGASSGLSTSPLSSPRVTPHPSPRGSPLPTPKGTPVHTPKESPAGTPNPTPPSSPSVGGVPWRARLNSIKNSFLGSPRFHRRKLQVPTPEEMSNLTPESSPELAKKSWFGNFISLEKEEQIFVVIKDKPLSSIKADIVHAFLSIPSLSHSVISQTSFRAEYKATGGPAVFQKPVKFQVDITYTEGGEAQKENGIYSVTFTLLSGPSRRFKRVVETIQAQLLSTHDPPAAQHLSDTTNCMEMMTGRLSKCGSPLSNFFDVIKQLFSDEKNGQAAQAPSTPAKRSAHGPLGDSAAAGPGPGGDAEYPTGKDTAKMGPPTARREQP
Sequence of Interleukin-1 receptor-associated kinase 4 (Homo sapiens) (Q9NWZ3 whole entry, the tested form may be a part): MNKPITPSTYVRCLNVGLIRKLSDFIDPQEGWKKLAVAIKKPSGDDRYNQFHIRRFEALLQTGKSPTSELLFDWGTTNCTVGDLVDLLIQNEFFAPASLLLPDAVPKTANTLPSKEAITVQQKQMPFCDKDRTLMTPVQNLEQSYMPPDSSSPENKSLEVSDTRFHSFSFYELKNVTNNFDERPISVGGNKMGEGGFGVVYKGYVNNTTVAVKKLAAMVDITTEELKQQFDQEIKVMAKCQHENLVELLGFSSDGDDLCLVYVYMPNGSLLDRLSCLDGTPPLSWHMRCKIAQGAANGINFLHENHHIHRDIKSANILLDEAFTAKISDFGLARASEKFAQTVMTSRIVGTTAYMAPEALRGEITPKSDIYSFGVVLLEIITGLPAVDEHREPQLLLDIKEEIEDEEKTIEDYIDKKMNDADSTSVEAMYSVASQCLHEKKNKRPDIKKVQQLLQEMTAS
Sequence of NUAK family SNF1-like kinase 2 (Homo sapiens) (Q9H093 whole entry, the tested form may be a part): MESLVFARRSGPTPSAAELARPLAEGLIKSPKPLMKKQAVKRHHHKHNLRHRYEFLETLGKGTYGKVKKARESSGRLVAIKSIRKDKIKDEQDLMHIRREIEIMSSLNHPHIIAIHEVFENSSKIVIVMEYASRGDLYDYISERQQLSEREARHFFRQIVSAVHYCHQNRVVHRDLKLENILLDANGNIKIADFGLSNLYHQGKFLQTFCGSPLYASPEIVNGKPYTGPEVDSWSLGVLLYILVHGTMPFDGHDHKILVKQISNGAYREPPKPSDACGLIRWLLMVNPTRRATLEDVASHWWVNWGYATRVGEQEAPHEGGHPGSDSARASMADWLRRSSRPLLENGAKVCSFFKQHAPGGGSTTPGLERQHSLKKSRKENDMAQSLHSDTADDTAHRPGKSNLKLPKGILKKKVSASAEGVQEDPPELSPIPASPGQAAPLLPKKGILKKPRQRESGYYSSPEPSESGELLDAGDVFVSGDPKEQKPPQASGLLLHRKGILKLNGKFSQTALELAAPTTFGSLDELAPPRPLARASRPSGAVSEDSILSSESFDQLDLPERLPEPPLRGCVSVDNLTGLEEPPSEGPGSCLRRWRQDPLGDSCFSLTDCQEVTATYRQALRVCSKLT

Regarding `Cc1ccc(NC(=O)c2ccc(CN(CCN(C)C)C(=O)c3cccnc3)cc2)cc1Nc1nccc(-c2cccnc2)n1`, the Activity in [1] was determined as 97%; in data set [2], 100%; in [3], 85%; in data set [4], 87%; in data set [5], 87%; in data set [6], 95%. The Activity came to 100% in [7]; 0.8% in data set [8]; 87% in data set [9]; 97% in data set [10]; 99% in [11]; 95% in [12]. The Activity in data set [13] was 90%; in data set [14], 93%; in data set [15], 93%; in [16], 96%; in data set [17], 89%; in data set [18], 100%. Further, the Activity result in data set [19] is “Toxic”. Also, the inhibition entry in [20] is “Dose-dependent effect”.
